Laboratory results taken from ChEMBL document CHEMBL6134774, “Novel benzenesulfonamides containing a dual triazole moiety with selective carbonic anhydrase inhibition and anticancer activity” (RSC Med Chem, 2025).

Experiments:
Carbonic anhydrase 9 = Carbonic anhydrase 9 (Homo sapiens, UniProt Q16790); test: Inhibition of human CA9 assessed as inhibition constant
How it was run: (§1)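 Esterase activity of the hCA isoform was followed spectrophotometrically by Verpoorte's method, as the rise in absorbance at 348 nm with p-nitrophenyl acetate as substrate. Increasing inhibitor concentrations were incubated with the substrate, from 1 mg mL−1 DMSO stocks, to derive KI. Results are means of triplicate assays ± SEM.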

Carbonic anhydrase 12 = Carbonic anhydrase 12 (Homo sapiens, UniProt O43570); test: Inhibition of human CA12 assessed as inhibition constant; how it was run: as §1
A549 = test: Cytotoxicity against human A549 cells assessed as cell viability measured after 48 hrs by MTT assay; conditions: A549, 48 h
Hep 3B2 = test: Cytotoxicity against human Hep3B cells assessed as cell viability measured after 48 hrs by MTT assay
L929 = test: Cytotoxicity against mouse L929 cells assessed as cell viability measured after 48 hrs by MTT assay; conditions: L929, 48 h

Carbonic anhydrase 12, sequence (O43570 whole entry): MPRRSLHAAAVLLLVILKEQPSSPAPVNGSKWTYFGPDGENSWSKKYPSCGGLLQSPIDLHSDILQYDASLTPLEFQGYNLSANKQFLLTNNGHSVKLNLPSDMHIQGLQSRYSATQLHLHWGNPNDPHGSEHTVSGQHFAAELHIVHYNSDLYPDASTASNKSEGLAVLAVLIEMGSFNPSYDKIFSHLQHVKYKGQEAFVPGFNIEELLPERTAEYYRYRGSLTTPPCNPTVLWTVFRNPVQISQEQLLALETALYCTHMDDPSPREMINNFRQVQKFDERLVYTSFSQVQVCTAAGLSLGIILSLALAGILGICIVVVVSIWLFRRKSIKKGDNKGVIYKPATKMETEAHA

Row | Compound | Ki (Carbonic anhydrase 9) [µM] | Ki (Carbonic anhydrase 12) [µM] | IC50 (A549) [µM] | IC50 (Hep 3B2) [µM] | IC50 (L929) [µM]
1 | CCCCCCCO/N=C(/C)c1nnn(-c2ccc(S(N)(=O)=O)cc2)c1C | 0.196 | 0.117 | – | – | –
2 | O=c1[nH]cc(F)c(=O)[nH]1 [FLUOROURACIL] | – | – | 100 | 60.6 | 14
